Screening results: PubChem, Johns Hopkins Ion Channel Center
Compounds with a hit are over-represented: about 2.3% of the library has one in this group of screens.
TRPC6 activator – activators of mouse TRPC6 channel. Q61143. HEK293-TRPC6 membrane potential dye fluorescence; stronger effect = higher value. B-score at 10 µM. 310,000 compounds, 0.13% hits;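 active = B-score of the integrated fluorescence ratio above library mean plus 3 SD, and starting fluorescence ratio within library mean plus 5 SD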;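 note: higher score means more depolarization so channel activation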
TRPC6 inhibitor – mouse TRPC6 channel inhibition; Q61143; HEK293-TRPC6, membrane potential dye, ACh-evoked depolarization; stronger effect = lower value; B-score at 10 µM; 310,000 compounds, 1.1% hits; AID 2553;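 active = B-score under library mean minus 3 SD, initial fluorescence not abnormally high, positive integrated signal ratio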;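 note: B-score derived from integrated fluorescence ratio over the kinetic read; more negative B-score means stronger inhibition of depolarization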
TRPC4 potent – TRPC4 (mouse) allosteric potentiation. Q9QUQ5. HEK293 TRPC4beta/mu-opioid, DAMGO EC20, Fluo-4 Ca2+ flux; stronger effect = higher value. B-score at 10 µM. 310,000 compounds, 0.42% hits. AID 2227;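 active = B-score of calcium response area above 5 SD of library B-scores, with initial fluorescence ratio within 5 SD of library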;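 note: B-score of integrated fluorescence ratio over time as area under calcium response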
Target sequence (Q9QUQ5 whole entry, looked up): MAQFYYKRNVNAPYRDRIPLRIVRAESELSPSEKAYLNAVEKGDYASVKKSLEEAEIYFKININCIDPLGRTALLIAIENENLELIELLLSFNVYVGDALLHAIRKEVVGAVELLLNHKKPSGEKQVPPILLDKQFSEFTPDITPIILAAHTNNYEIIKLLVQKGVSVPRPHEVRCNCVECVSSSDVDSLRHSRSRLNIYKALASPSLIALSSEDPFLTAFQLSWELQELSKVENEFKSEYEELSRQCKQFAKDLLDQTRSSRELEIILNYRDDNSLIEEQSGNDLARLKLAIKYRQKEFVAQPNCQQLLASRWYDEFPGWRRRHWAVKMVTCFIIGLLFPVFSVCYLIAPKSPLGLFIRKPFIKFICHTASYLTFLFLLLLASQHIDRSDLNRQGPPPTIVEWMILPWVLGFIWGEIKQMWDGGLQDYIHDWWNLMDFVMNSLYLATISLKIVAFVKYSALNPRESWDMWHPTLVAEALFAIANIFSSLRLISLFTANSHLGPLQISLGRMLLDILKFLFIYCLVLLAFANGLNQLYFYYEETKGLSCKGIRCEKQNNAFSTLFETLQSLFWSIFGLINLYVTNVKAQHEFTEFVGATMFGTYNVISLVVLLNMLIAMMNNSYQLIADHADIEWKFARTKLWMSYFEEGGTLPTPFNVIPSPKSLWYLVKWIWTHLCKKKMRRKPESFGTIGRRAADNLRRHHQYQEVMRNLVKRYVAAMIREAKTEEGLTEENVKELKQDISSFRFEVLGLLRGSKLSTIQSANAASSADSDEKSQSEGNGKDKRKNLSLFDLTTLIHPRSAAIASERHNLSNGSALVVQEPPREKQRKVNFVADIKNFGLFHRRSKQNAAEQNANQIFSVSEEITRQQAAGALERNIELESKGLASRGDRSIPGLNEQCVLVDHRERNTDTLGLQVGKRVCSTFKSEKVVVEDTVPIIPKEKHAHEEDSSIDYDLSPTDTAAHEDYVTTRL
TRPC4 act – activators of mouse TRPC4 channel; Q9QUQ5; HEK293 TRPC4beta/mu-opioid, Fluo4 calcium fluorescence; stronger effect = higher value; B-score at 10 µM; 310,000 compounds, 0.49% hits;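 active = B-score above 5 SD of library B-scores, and initial fluorescence ratio not above library mean plus 5 SD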;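 note: positive B-score marks a calcium rise read as TRPC4 activation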
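Assay system – TRPC4beta and mu-opioid receptor HEK293 stable cells · Measured by – Fluo4 fluorescence, kinetic · Schedule – dye loading 45 min room temperature, 110 s kinetic read · Read-out – B-scored integrated calcium fluorescence ratio · Controls – buffer and maximal DAMGO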
TRPC4 block – blocks the mouse TRPC4 cation channel; Q9QUQ5; HEK293 TRPC4beta/mu-opioid, DAMGO-evoked Fluo4 calcium flux; stronger effect = lower value; B-score at 10 µM; 300,000 compounds, 0.39% hits; AID 2247;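 active = B-score over 3 SD under the library average, no early fluorescence shift, positive overall ratio signal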
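Test system – stable TRPC4beta/mu-opioid receptor HEK293 cells · Probe or stimulus – DAMGO, a submaximal dose followed by a maximal one · Dosing – one concentration per compound · Signal – Fluo4 calcium fluorescence by kinetic imaging, 5 s 1 Hz baseline · Evaluation – per-well B score of integrated baseline-normalized Fluo4 ratio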
TRPC4 sel inh 2 – mouse TRPC4 off-target activity of TRPC6 inhibitors, second screen; shares compounds with TRPC6 inhibitor; HEK293 TRPC4/MOR, membrane potential dye fluorescence; channel activated by saturating DAMGO dose; inhibition, % at 10 µM; 920 compounds, 42% hits;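 active = compounds whose fluorescence signal differed from control wells by over 3 SD, either direction, in both duplicate plates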
TRPC4 spec – tests whether TRPC6 inhibitors also affect mouse TRPC4; shares compounds with TRPC6 inhibitor; HEK293 TRPC4/mu-opioid, membrane potential fluorescence; activity change, negative = inhibition, % at 10 µM; 920 compounds, 61% hits; AID 2777;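 active = rise or fall in signal beyond 3 SD of buffer-only wells in both replicate plates, either sign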;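 note: integrated kinetic ratio of fluorescence range over baseline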
HEK293 MPD ctr 2-1 – parental HEK293 nonspecific activity of TRPC6 inhibitors, second screen; signal change vs control, % at 10 µM; 920 compounds, 31% hits; shares compounds with TRPC6 inhibitor; parental HEK293 membrane potential dye fluorescence; maximal acetylcholine challenge after compound addition;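 active = membrane potential signal moving either way by over 3 SD of the maximum-effect control, in both duplicate plates, meaning non-specific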
HEK293 MPD ctr-1 – counter-screen for TRPC6 inhibitors: effect in parental HEK293 cells; shares compounds with TRPC6 inhibitor; parental HEK293 membrane potential dye fluorescence; membrane potential signal change, % at 10 µM; 920 compounds, 60% hits; AID 2780;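 active = membrane potential signal shifting up or down by more than 3 SD of buffer-only wells, on both duplicate plates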
HEK293 MPD ctr-2 – counter-screen for TRPC6 modulators: effect in parental HEK293 cells; shares compounds with TRPC6 inhibitor; membrane potential signal change, % at 10 µM; 2,400 compounds, 51% hits; membrane potential dye fluorescence;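 active = membrane potential signal moves up or down beyond 5 SD from buffer-only wells, on both duplicate plates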
HEK293 MPD ctr 2-2 – parental HEK293 nonspecific activity of TRPC6 modulators, second screen; shares compounds with TRPC6 inhibitor; membrane potential dye fluorescence; after compound, maximal acetylcholine stimulation; inhibition, % at 10 µM; 2,400 compounds, 14% hits; AID 488926;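 active = membrane potential signal drops by more than 5 SD from the mean control signal, in both duplicate plates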;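 note: plate controls were acetylcholine ECmax control wells for no effect and buffer only wells for full effect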
TRPC4 ctr mod – selectivity of TRPC6 modulators against mouse TRPC4 | AID 488927 | HEK293 TRPC4/mu-opioid, membrane potential fluorescence | shares compounds with TRPC6 inhibitor | 2,400 compounds, 69% hits | percent change from control (negative = decrease, positive = increase), % at 10 µM;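 active = membrane potential signal moved up or down beyond 5 SD of buffer control wells, in both duplicate plates, actives on both sides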;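 note: plate controls were assay buffer wells for no effect and DAMGO maximal-effect wells for full effect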
TRPC4 ctr inh 2 – second selectivity test of TRPC6 modulators against mouse TRPC4 | HEK293 TRPC4/mu-opioid, membrane potential dye fluorescence; stimulated with maximal-effect DAMGO | 2,400 compounds, 55% hits | inhibition, % at 10 µM | AID 488928 | shares compounds with TRPC6 inhibitor;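 active = drop in membrane potential signal beyond 5 SD of the control wells in both duplicate plates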;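 note: TRPC4 counter screen for TRPC6 hits run under conditions tuned for TRPC6 not TRPC4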
TRPC6 block conf – confirmation of mouse TRPC6 inhibitors; shares compounds with TRPC6 inhibitor; HEK293-TRPC6, membrane potential dye, ACh-evoked depolarization; inhibition, % at 10 µM; 3,300 compounds, 43% hits;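 active = fluorescence ratio falls more than 5 SD below the full-stimulation control mean, in both duplicate runs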;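 note: integrated fluorescence ratio of peak minus minimum over baseline after agonist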
TRPC6 act conf – confirmation of mouse TRPC6 activators; 2,800 compounds, 11% hits; HEK293-TRPC6 membrane potential dye fluorescence, FDSS; shares compounds with TRPC6 inhibitor; activation, % at 10 µM;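 active = ratio signal rise beyond 5 SD above unstimulated control wells' mean, seen in both duplicate runs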;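 note: plate controls were buffer EC0 wells for no effect and acetylcholine ECmax response for full effect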
* hit, by the source's call; i = inactive; x = not tested or not shown; ! = not active in a repeat.

SMILES	TRPC6 activator	TRPC6 inhibitor	TRPC4 potent	TRPC4 act	TRPC4 block	HEK293 MPD ctr-2	HEK293 MPD ctr 2-2	TRPC4 ctr mod	TRPC4 ctr inh 2	TRPC6 block conf	TRPC6 act conf	others
O=c1c2ccccc2nnn1CSc1nnc(-c2cccnc2)n1-c1ccccc1F	i	i	i	i	i	x	x	x	x	x	x
CN(C)CCCNc1nc(-c2ccc(Cl)cc2)nc2ccccc12	i	-7.7*	i	i	i	x	x	x	x	70%*	i	TRPC4 sel inh 2=53%*;TRPC4 spec=-31%*;HEK293 MPD ctr 2-1=34%*;HEK293 MPD ctr-1=-414%*
CN(C)c1cc[n+](CC(=O)N2c3ccccc3Sc3ccccc32)cc1	i	-5*	i	i	i	i	i	-12%*	i	44%*	i
CC(=O)c1ccc(NC(=O)Nc2ccncc2)cc1	i	-5.2*	i	43*	-6*	-142%*	74%*	-12%*	52%*	48%*	i
CCN(CC)S(=O)(=O)c1ccc(N2CCCCC2)c(NC(=O)C2=COCCO2)c1	14*	-6*	i	i	i	178%*	i	33%*	i	88%*	154%*
COc1ccc(C(CNc2nc(-c3cccnc3)nc3ccccc23)N(C)C)cc1 (stereo not drawn)	i	-7.5*	i	188*	i	-277%*	i	-38%*	90%*	55%*	i
COc1ccc(NC(=O)CSCC(=O)N(C)CC(=O)Nc2ccc(Cl)c(C(F)(F)F)c2)cc1	i	i	i	i	i	x	x	x	x	x	x
O=C(NN1CCCCC1)c1ccc(COc2ccc(Cl)cc2)cc1	i	i	i	i	i	x	x	x	x	x	x
O=c1cc(C(F)(F)F)[nH]c2ccc(C(F)(F)F)cc12	i	-7*	i	i	i	x	x	x	x	105%*	x	TRPC4 sel inh 2=i;TRPC4 spec=15%*;HEK293 MPD ctr 2-1=i;HEK293 MPD ctr-1=11%*
CC(CCc1ccccc1)NCc1cccc2ccccc12 (stereo not drawn)	i	-7.4*	i	i	i	x	x	x	x	67%*	x	TRPC4 sel inh 2=i;TRPC4 spec=32%*;HEK293 MPD ctr 2-1=i;HEK293 MPD ctr-1=15%*
C/C=C(\C)CN1CCC(n2nccc2NC(=O)c2ccc3c(c2)OCO3)CC1	i	i	i	i	i	x	x	x	x	x	x
COc1ccccc1Nc1nnc(SCC(=O)N2CCCC2=O)s1	i	-5.1*	i	i	i	i	i	i	i	i	i
CCCCn1c(N)c(N(CCOC)C(=O)c2ccc(-c3cccc(C(F)(F)F)c3)o2)c(=O)[nH]c1=O	i	i	i	i	i	x	x	x	x	x	x
CC1CC(C)CN(C(=O)c2ccc(S(=O)(=O)N3CC(C)CC(C)C3)cc2)C1 (stereo not drawn)	i	i	i	i	i	x	x	x	x	x	x
CN(C)CCNC(=O)c1sc2nc(-c3ccccc3)cc(C(F)(F)F)c2c1N	16*	i	i	83*	i	312%*	i	57%*	45%*	x	144%*
O=c1c2ccccc2oc2cc(NCCCN3CCOCC3)ccc12	i	i	i	i	i	x	x	x	x	x	x
COc1ccc(N=C2O/C(=C/c3sc(=S)n(CC4CCCO4)c3O)N=C2C#N)cc1 (stereo not drawn)	i	i	i	i	i	x	x	x	x	x	x
Cc1cc(C(=O)NC2CCCc3c2cnn3-c2ccc(C(C)(C)C)cc2)nn1C (stereo not drawn)	i	i	i	i	i	x	x	x	x	x	x
COc1ccccc1OCC(=O)NCCS(=O)(=O)N1CCN(c2ccc(F)cc2)CC1	i	-5.4*	i	i	i	i	i	i	i	i	i
COC(=O)c1ccccc1NC(=O)CN1CCC(C)CC1	i	-5.1*	i	i	i	i	i	20%*	i	39%*	x
O=C(Cc1ccccc1)N/N=C/c1cc(Br)cc(Br)c1O	i	i	i	i	i	x	x	x	x	x	x
COc1ccc(NS(=O)(=O)c2cccc(C(=O)NCC(c3ccco3)N(C)C)c2)cc1 (stereo not drawn)	i	i	i	i	i	x	x	x	x	x	x
CC(C)CNC(=O)Cn1c(=O)c2c(ncn2CC(C)C)n(Cc2ccccc2)c1=O	i	i	i	i	i	x	x	x	x	x	x
O=c1[nH]c2ccc(NCc3ccc(OCc4ccccc4Cl)cc3)cc2[nH]1	i	i	i	i	i	x	x	x	x	x	x
COC(=O)COc1ccc(S(=O)(=O)N2CCCCC2)cc1[N+](=O)[O-]	i	-5.3*	i	i	i	i	i	i	44%*	i	i
SMILES	TRPC6 activator	TRPC6 inhibitor	TRPC4 potent	TRPC4 act	TRPC4 block	HEK293 MPD ctr-2	HEK293 MPD ctr 2-2	TRPC4 ctr mod	TRPC4 ctr inh 2	TRPC6 block conf	TRPC6 act conf	others
Cn1c(=O)[nH]c(=O)c2c1nc([N+](=O)[O-])n2Cc1ccccc1	i	i	i	i	i	x	x	x	x	x	x
C#CCn1cc(/C=N/Nc2nc3ccccc3[nH]2)c2ccccc21	i	-7.8*	i	i	i	-190%*	80%*	-40%*	91%*	74%*	i
CCOc1ccc(-c2c(C(=O)N/N=C/c3ccc(OC(C)C)cc3)nnn2-c2nonc2N)cc1	i	i	i	i	i	x	x	x	x	x	x
CCN(CC)CCN1c2ccccc2Sc2ccccc21	i	-6.2*	i	i	-6*	92%*	i	49%*	64%*	55%*	x
CC1CCCCN1C(=O)CCS(=O)(=O)c1cc2c(cc1Cl)NC(=O)CO2 (stereo not drawn)	i	i	i	i	i	x	x	x	x	x	x
CN(CCNC(=O)c1cn(C)c2ccc(S(=O)(=O)N(C)C)cc2c1=O)CCc1ccccc1	i	i	i	i	i	x	x	x	x	x	x
Cc1ccc(Cn2c(=N)c(C(=O)NCCN3CCOCC3)cc3c(=O)n4ccccc4nc32)cc1	i	-6.6*	19*	i	i	-70%*	98%*	-14%*	47%*	40%*	i
